Assay [1] deals with T1, Cannabinoid receptor 1 (Homo sapiens, UniProt P21554).
The target of assay [2] is T1, Cannabinoid receptor 1. Kind of assay: Displacement of [3H]SR141716A from human CB1 receptor expressed in CHO cells at 10 uM. Type of assay: cell-based. The method, boiled down: (§1)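 Radioligand competition on membranes from CHO cells stably transfected with human CB1 or CB2. Radioligands at 1 nM: [3H]-SR141716A for hCB1, [3H]-CP-55,940 for hCB2. Compound screened at 10 µM. 40 µg membrane protein; Tris-HCl pH 7.4 buffer with MgCl2, EDTA, 0.5% BSA; 1 h at 30 °C. Filtered on PEI-treated GF/B filters and counted. Nonspecific binding with 10 µM HU-210. Result given as % displacement.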
For orientation: Displacement assays read how much labelled ligand stays bound in the presence of the test substance.

In assay [3] the target is Cannabinoid receptor 2 (Homo sapiens) (UniProt P34972). Put plainly: Displacement of [3H]CP-55940 from human CB2 receptor expressed in CHO cells at 10 uM. Type of assay: cell-based. The method, boiled down: as §1
Assay [4] deals with T2, Fatty-acid amide hydrolase 1 (Rattus norvegicus) (UniProt P97612).
T2 sequence (whole entry): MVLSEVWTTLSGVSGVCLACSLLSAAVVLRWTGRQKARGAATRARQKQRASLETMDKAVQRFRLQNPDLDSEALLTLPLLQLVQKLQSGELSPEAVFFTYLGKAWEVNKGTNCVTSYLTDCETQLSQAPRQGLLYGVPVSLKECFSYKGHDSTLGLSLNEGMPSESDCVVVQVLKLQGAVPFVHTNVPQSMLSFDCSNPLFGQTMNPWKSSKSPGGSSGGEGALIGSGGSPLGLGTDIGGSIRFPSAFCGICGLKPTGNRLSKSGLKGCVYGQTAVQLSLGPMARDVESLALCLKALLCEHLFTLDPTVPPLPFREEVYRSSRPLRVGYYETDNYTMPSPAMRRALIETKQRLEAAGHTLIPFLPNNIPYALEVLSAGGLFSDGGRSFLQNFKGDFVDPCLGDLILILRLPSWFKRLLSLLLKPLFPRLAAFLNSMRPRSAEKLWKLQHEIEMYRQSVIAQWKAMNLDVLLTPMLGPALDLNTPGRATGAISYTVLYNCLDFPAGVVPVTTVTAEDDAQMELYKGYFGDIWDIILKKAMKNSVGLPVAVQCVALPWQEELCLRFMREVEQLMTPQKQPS
Kind of assay: Inhibition of FAAH in rat brain homogenates at 10 uM. Type of assay: tissue-based. The method, boiled down:
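FAAH activity in adult rat brain membranes, prepared by homogenization in HEPES pH 7.0 and repeated centrifugation at 36 000 g. Compound at 10 µM incubated with [3H]-anandamide (2 µM final) in Tris-HCl pH 7.6, EDTA, 0.1% BSA for 10 min at 37 °C. Stopped on ice with chloroform/methanol; radioactivity in the aqueous methanol phase counted. Blanks without homogenate.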

The target in assay [5] is T1, Cannabinoid receptor 1. Put plainly: Potency at human CB1 receptor in a [35S]GTP-gamma-S functional assay.
The target in assay [6] is Cannabinoid receptor 1 (Rattus norvegicus) (UniProt P20272). Put plainly: Potency at rat CB1 receptor in a [35S]GTPgammaS functional assay at 10 uM. The settings on record: filed as antagonist. In short, it runs like this:
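[35S]-GTPγS binding in rat cerebellum homogenate, 40 µg protein. Buffer: Tris-HCl pH 7.4 with 100 mM NaCl, 0.1% BSA and 20 µM GDP. Compound at 10 µM; 0.05 nM [35S]-GTPγS final; 1 h at 30 °C. Filtered on GF/B and counted. Nonspecific binding with 100 µM Gpp(NH)p. Mean ± SEM of at least three experiments in duplicate.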
For orientation: Binding of GTPγS marks nucleotide exchange on a G protein.

In assay [7] the target is Cannabinoid receptor 1 (Rattus norvegicus, UniProt P20272). Put plainly: Displacement of [3H]SR141716A from CB1 receptor in rat cerebellum. Type of assay: tissue-based. The method, boiled down:
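40 µg protein; Tris-HCl pH 7.4 buffer with 0.5% BSA; 1 h at 30 °C. Compound at varying concentrations; nonspecific binding with 10 µM HU-210. IC50 by nonlinear regression, converted to Ki by Cheng-Prusoff. Mean ± SEM of at least four experiments in duplicate.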

The structures appear in SMILES notation. A value given as a limit tells only on which side of the number the result lay.

Chain of Cannabinoid receptor 2 (Homo sapiens) (P34972 whole entry): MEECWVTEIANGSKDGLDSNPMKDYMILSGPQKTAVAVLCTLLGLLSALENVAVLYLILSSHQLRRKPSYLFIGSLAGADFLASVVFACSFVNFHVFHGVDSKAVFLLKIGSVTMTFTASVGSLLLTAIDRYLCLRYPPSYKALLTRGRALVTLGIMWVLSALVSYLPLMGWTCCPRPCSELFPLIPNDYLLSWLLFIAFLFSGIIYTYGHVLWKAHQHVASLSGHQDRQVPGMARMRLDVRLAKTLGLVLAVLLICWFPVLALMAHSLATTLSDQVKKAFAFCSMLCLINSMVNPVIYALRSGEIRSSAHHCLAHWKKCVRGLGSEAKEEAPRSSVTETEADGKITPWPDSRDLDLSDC
Chain of Cannabinoid receptor 1 (Rattus norvegicus) (P20272 whole entry): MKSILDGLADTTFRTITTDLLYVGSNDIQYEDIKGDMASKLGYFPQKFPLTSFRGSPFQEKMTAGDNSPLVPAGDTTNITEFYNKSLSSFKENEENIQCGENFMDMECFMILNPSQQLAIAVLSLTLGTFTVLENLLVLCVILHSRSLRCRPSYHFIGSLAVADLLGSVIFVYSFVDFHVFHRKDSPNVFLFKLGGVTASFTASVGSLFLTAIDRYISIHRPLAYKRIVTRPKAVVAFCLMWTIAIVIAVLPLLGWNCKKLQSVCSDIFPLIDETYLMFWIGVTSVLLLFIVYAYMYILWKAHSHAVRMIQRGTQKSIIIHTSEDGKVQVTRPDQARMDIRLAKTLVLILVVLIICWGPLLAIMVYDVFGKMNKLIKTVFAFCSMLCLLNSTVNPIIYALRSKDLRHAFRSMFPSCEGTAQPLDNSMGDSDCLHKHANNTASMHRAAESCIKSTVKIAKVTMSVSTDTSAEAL
Chain of Cannabinoid receptor 1 (Rattus norvegicus, UniProt P20272) (P20272 whole entry): as above
T1 sequence (P21554 whole entry): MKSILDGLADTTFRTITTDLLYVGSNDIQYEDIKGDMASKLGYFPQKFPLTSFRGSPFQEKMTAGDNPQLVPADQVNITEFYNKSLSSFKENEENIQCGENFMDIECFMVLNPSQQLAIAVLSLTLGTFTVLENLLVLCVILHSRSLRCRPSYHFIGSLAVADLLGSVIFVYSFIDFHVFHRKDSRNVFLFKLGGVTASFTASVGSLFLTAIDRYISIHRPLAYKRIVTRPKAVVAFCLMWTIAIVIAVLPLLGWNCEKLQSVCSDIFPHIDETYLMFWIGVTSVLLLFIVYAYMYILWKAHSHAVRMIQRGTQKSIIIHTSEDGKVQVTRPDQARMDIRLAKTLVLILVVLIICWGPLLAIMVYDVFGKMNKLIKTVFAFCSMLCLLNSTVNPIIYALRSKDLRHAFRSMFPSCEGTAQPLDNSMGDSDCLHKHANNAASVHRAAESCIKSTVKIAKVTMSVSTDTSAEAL

By Ki is commonly meant a measure of affinity in units of concentration, obtained from inhibition or displacement. The low end stands for higher affinity, the high end for lower affinity. Usually inhibition stands for the change of the read-out against control, counted positive when it falls. `O=C1C(c2ccccc2)N(c2ccc(Cl)c(Cl)c2)C(=S)N1c1ccc(Cl)c(Cl)c1` (stereo not given) had a Ki at Cannabinoid receptor 1 [1] of 2000 nM. For the same compound, the Activity is 78.7% on Cannabinoid receptor 1 [2] and below 10% in assay [3]. Further, the inhibition in assay [4] was 22.9%.
In the same order, the values of `O=C1C(c2ccc(Br)cc2)N(c2ccccc2)C(=O)N1c1ccccc1` (stereo not given) are 4030 nM, 75.4%, below 15% and 14.5%.
For the compound `O=C(c1ccccc1)N1C(=O)C(c2ccccc2)N(c2ccccc2)C1=O` (stereo not given), the Activity (at Cannabinoid receptor 1 [2]; in assay [3]) was below 10% in each case.
`O=C1C(c2ccccc2)N(c2ccc(O)cc2)C(=S)N1c1ccc(O)cc1` (stereo not given): the Activity is below 20% at Cannabinoid receptor 1 [2] and below 10% in assay [3]. This compound showed an inhibition in assay [4] of 31.5%.
As to `O=C1C(c2ccccc2)N(c2ccccc2)C(=O)N1c1ccccc1` (stereo not given), the Ki on Cannabinoid receptor 1 [1] was determined as 6300 nM. The Activity at Cannabinoid receptor 1 [2] was 57.1%; in assay [3], below 10%. The same compound displayed an inhibition in assay [4] below 10%.
On Cannabinoid receptor 1 [1], `COc1ccc(N2C(=O)C(c3ccccc3)N(c3ccc(OC)cc3)C2=S)cc1` (stereo not given) returned a Ki of 7030 nM. In addition, the Activity at Cannabinoid receptor 1 [2] is 65.6%; in assay [3], below 20%. In assay [4], the inhibition was below 10%.
Broadly, the EC50 is the concentration giving half of the maximal effect. Higher therefore signals a less potent agent. Turning to `O=C1C(c2ccccc2)N(c2cccc(I)c2)C(=S)N1c1cccc(I)c1` (stereo not given), the affinity at Cannabinoid receptor 1 [1], expressed as Ki, was 692 nM. For the same compound, the Activity at Cannabinoid receptor 1 [2] was 81.2%; in assay [3], below 15%. This compound returned an EC50 at Cannabinoid receptor 1 [5] of 461 nM. Besides, the inhibition in assay [4] was found to be 17.4%.
On Cannabinoid receptor 1 [1], `O=C1C(c2ccccc2)N(c2ccccc2)C(=S)N1c1ccccc1` (stereo not given) came in with a Ki above 8000 nM. Further, the Activity at Cannabinoid receptor 1 [2] was 61.7%; in assay [3], below 10%. This compound returned an inhibition in assay [4] of 11.8%.
Take `CCCCCC(=O)N1C(=O)C(c2ccccc2)N(c2ccccc2)C1=O` (stereo not given): the Activity (at Cannabinoid receptor 1 [2]; in assay [3]) was below 10% throughout.
Turning to `CCCCCN1C(=O)C(c2ccccc2)N(c2ccccc2)C1=O` (stereo not given), the Activity on Cannabinoid receptor 1 [2] is 41.1%; in assay [3], below 10%.
Regarding `O=C1C(c2ccccc2)N(c2ccc(Br)cc2)C(=O)N1c1ccc(Br)cc1` (stereo not given), the Ki came to 243 nM at Cannabinoid receptor 1 [1] and 311 nM on Cannabinoid receptor 1 [7]. For the same compound, the Activity at Cannabinoid receptor 1 [2] was 102%; in assay [3], 35.6%; in assay [6], “Antagonist”. This compound also registered an EC50 at Cannabinoid receptor 1 [5] of 195 nM. Also, in assay [4], the inhibition was below 10%.
For the compound `O=C1C(c2ccccc2)N(C2CCCCC2)C(=O)N1C1CCCCC1` (stereo not given), the Activity on Cannabinoid receptor 1 [2] turned out to be 25%.
Regarding `O=C1C(c2ccccc2)N(c2ccc(Cl)cc2)C(=O)N1c1ccc(Cl)cc1` (stereo not given), the Ki turned out to be 353 nM on Cannabinoid receptor 1 [1] and 247 nM at Cannabinoid receptor 1 [7]. In addition, the Activity at Cannabinoid receptor 1 [2] is 101%; in assay [3], 21.6%; in assay [6], “Antagonist”. For the same compound, on Cannabinoid receptor 1 [5], the EC50 is 309 nM. Moreover, the inhibition in assay [4] was below 10%.
Regarding `O=C1C(c2ccc(Cl)cc2)N(c2ccc(Cl)cc2)C(=O)N1c1ccc(Cl)cc1` (stereo not given), the figures for the Ki at Cannabinoid receptor 1 [1] and at Cannabinoid receptor 1 [7] were 1880 nM and 2620 nM, respectively. The Activity was 71.6% on Cannabinoid receptor 1 [2], 28.1% in assay [3] and “Antagonist” in assay [6]. At Cannabinoid receptor 1 [5], the midpoint of the response, the EC50, lay at 1110 nM. This compound also displayed an inhibition in assay [4] below 10%.
Compound `CCCCCCCN1C(=O)C(c2ccccc2)N(c2ccccc2)C1=O` (stereo not given) yielded an Activity in assay [3] below 10%.
For the compound `O=C1NC(=S)N(c2ccccc2)C1c1ccccc1` (stereo not given), the Activity (at Cannabinoid receptor 1 [2]; in assay [3]) was below 10% in each case.
Turning to `CCCCCCC(C)(C)c1cc(O)c2c(c1)OC(C)(C)[C@@H]1CC=C(CO)C[C@@H]21`, the results for the Ki at Cannabinoid receptor 1 [1] and at Cannabinoid receptor 1 [7] were 18.6 nM and 2.75 nM, respectively. This compound had an EC50 at Cannabinoid receptor 1 [5] of 0.6 nM.
Take `O=C1NC(=O)N(c2ccc(Br)cc2)C1c1ccccc1` (stereo not given): the Activity is 25.2% on Cannabinoid receptor 1 [2] and below 10% in assay [3].
`O=C1NC(=O)N(c2ccc(Cl)cc2)C1c1ccc(Br)cc1` (stereo not given): the Activity was below 15% on Cannabinoid receptor 1 [2] and below 10% in assay [3].
At Cannabinoid receptor 1 [1], `O=C1C(c2ccccc2)N(c2ccc(Cl)cc2)C(=S)N1c1ccc(Cl)cc1` (stereo not given) showed a Ki of 2160 nM. The values for the Activity (on Cannabinoid receptor 1 [2]; in assay [3]) were 93.7% and below 10%, respectively. The same compound returned an EC50 at Cannabinoid receptor 1 [5] of 2100 nM. Moreover, the inhibition in assay [4] stood at 11.4%.
Consider `O=C1NC(=O)N(c2ccc(Cl)cc2)C1c1ccccc1` (stereo not given), for which the results for the Activity (at Cannabinoid receptor 1 [2]; in assay [3]) were below 15% and below 10%, respectively.
The like results for `O=C1NC(=O)N(c2ccc(I)cc2)C1c1ccccc1` (stereo not given) were, in that order, below 20% and below 10%.
The like results for `O=C1NC(=O)N(c2ccc(Br)cc2)C1c1ccc(Br)cc1` (stereo not given) were, in that order, below 15% and below 10%.
For the compound `COc1ccc(N2C(=O)NC(=O)C2c2ccccc2)cc1` (stereo not given), the Activity (at Cannabinoid receptor 1 [2]; in assay [3]) was below 10% throughout.
For `COc1ccc(N2C(=O)C(c3ccccc3)N(c3ccc(OC)cc3)C2=O)cc1` (stereo not given), the Ki on Cannabinoid receptor 1 [1] is 6460 nM. The figures for the Activity (on Cannabinoid receptor 1 [2]; in assay [3]) were 57.8% and 31.4%, respectively. Besides, the inhibition in assay [4] was below 10%.
For the compound `O=C1C(c2ccccc2)N(c2cccc(Cl)c2)C(=O)N1c1cccc(Cl)c1` (stereo not given), at Cannabinoid receptor 1 [1], the Ki came to 2110 nM. Further, the Activity came to 76% at Cannabinoid receptor 1 [2] and 32.1% in assay [3]. This compound also yielded an EC50 on Cannabinoid receptor 1 [5] of 936 nM. The same compound had an inhibition in assay [4] below 10%.
For `O=C1NC(=O)N(c2ccccc2)C1c1ccccc1` (stereo not given), the Activity (on Cannabinoid receptor 1 [2]; in assay [3]) was below 10% throughout.
On to `O=C1C(c2ccc(Br)cc2)N(c2ccc(Cl)cc2)C(=O)N1c1ccc(Cl)cc1` (stereo not given), for which the Ki on Cannabinoid receptor 1 [1] was found to be 905 nM; at Cannabinoid receptor 1 [7], 1740 nM. In addition, the Activity is 79.1% on Cannabinoid receptor 1 [2], below 20% in assay [3] and “Antagonist” in assay [6]. For the same compound, the response on Cannabinoid receptor 1 [5] was half-maximal at 1230 nM (EC50). The compound also displayed an inhibition in assay [4] of 15.4%.
`O=C1C(c2ccc(Br)cc2)N(c2ccccc2)C(=S)N1c1ccccc1` (stereo not given): affinity on Cannabinoid receptor 1 [1] was put at a Ki of 6310 nM. For the same compound, the Activity was 85.1% at Cannabinoid receptor 1 [2] and below 10% in assay [3]. Further, the inhibition in assay [4] worked out at 19.1%.
As to `O=C1NC(=O)N(c2ccccc2)C1c1ccc(Br)cc1` (stereo not given), the Activity on Cannabinoid receptor 1 [2] was below 15%; in assay [3], below 10%.
The compound `O=C1C(c2ccc(Cl)cc2)N(c2cccc(Cl)c2)C(=O)N1c1cccc(Cl)c1` (stereo not given) came in with a Ki at Cannabinoid receptor 1 [1] of 3310 nM. Further, the Activity on Cannabinoid receptor 1 [2] came out at 67.4%; in assay [3], 24.8%. The compound further yielded an inhibition in assay [4] below 10%.
As for `O=C1C(c2ccccc2)N(c2ccc(Br)cc2)C(=S)N1c1ccc(Br)cc1` (stereo not given), the Ki on Cannabinoid receptor 1 [1] is 1450 nM. Besides, the results for the Activity (on Cannabinoid receptor 1 [2]; in assay [3]) were 100% and below 15%, respectively. Moreover, the EC50 at Cannabinoid receptor 1 [5] was found to be 1620 nM. This compound also had an inhibition in assay [4] below 10%.
`Cc1ccc(N2C(=O)C(c3ccccc3)N(c3ccc(C)cc3)C2=S)cc1` (stereo not given) gave a Ki at Cannabinoid receptor 1 [1] of 4970 nM. Also, the Activity at Cannabinoid receptor 1 [2] was 80.1%; in assay [3], below 20%. The compound further gave an inhibition in assay [4] below 10%.
On to `O=C1C(c2ccc(Cl)cc2)N(c2ccccc2)C(=O)N1c1ccccc1` (stereo not given), for which, on Cannabinoid receptor 1 [1], the Ki worked out at 6660 nM. Also, the Activity at Cannabinoid receptor 1 [2] is 60.2%; in assay [3], below 15%. For the same compound, the inhibition in assay [4] is 13.7%.

For the origin of these results see ChEMBL document CHEMBL1148623, “Synthesis and activity of 1,3,5-triphenylimidazolidine-2,4-diones and 1,3,5-triphenyl-2-thioxoimidazolidin-4-ones: characterization of new CB1 cannabinoid receptor inverse agonists/antagonists” (J Med Chem, 2006).
